Consider four compounds from publication PMC4987221 (Bioorganic & medicinal chemistry letters, 2016).

Data set [1] concerns the target T1, hM4 (Homo sapiens, UniProt P08173).
T1 sequence (P08173 1-479): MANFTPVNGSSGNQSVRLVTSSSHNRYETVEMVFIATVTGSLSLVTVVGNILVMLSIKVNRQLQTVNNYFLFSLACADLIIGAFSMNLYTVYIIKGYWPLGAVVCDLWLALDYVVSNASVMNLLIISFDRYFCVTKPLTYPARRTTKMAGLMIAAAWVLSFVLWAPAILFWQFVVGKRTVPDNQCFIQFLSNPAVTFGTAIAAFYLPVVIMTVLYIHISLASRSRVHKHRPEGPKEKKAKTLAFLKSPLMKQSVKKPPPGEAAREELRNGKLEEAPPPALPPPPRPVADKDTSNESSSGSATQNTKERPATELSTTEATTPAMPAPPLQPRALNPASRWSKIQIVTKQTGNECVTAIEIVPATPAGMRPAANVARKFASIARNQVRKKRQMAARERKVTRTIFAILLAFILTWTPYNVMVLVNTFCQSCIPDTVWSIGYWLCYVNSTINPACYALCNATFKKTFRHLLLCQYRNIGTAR
The data set is classed as cell-based. Summed up:
(§1)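 Functional calcium mobilization in CHO cells expressing M4 with the Gqi5 chimeric G protein (human M4 for line 2, rat M4 for line 3). The test compound was added with a fixed EC20 acetylcholine concentration, and efficacy was expressed as % of the maximal acetylcholine response. For the screening hit, DMSO stock from the screening source plates was used. Values are means of three independent experiments, each run in triplicate.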

Data set [2] addresses T2, rM4 (Rattus norvegicus, UniProt P08485).
T2 sequence (P08485 1-478): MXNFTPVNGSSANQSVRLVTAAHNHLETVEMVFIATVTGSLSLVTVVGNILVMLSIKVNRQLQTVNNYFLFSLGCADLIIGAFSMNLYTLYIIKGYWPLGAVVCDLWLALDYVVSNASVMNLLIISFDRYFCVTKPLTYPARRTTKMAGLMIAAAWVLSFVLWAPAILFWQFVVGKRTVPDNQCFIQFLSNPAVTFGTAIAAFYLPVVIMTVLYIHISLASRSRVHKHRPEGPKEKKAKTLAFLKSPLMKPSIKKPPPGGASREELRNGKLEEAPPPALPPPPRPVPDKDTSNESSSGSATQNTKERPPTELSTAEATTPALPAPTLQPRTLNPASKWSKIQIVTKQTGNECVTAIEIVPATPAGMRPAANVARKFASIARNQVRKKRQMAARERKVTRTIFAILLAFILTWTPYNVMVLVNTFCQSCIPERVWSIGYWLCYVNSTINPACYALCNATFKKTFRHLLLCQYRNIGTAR
The format is cell-based. To be noted: unit not given. Summed up: as §1

Data set [3] concerns the target T3, human M5 (Homo sapiens, UniProt P08912).
T3 sequence (P08912 1-532): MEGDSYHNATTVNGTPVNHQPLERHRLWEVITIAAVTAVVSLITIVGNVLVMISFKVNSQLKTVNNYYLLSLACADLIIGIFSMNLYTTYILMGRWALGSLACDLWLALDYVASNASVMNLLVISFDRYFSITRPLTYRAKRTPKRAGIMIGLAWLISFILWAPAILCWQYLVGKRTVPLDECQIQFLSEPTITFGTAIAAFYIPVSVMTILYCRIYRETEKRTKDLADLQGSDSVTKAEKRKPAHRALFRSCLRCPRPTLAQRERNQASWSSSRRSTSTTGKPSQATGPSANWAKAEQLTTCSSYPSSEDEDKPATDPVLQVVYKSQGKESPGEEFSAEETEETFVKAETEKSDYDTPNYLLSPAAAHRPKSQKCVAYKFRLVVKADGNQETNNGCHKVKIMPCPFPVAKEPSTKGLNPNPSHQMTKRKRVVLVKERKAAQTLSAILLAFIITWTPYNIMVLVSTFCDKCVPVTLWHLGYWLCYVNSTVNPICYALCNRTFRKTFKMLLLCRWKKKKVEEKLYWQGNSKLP
Put plainly: Built-in HTS counterscreen, human M5. The format is cell-based.

Data set [4] concerns the target T4, human M1 (Homo sapiens, UniProt P11229).
T4 sequence (P11229 1-460): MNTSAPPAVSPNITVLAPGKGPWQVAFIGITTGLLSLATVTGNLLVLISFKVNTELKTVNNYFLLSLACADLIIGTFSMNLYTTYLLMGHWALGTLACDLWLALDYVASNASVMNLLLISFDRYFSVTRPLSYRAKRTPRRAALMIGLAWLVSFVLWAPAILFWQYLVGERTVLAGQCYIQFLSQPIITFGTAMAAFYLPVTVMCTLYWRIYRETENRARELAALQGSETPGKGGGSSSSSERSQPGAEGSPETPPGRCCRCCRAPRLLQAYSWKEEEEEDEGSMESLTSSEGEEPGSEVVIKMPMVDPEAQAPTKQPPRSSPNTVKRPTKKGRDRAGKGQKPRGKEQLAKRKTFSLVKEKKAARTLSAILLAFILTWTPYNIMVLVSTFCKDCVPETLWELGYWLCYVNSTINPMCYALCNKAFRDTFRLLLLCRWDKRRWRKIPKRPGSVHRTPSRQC
Nature of the data set: Built-in HTS counterscreen, human M1. The format is cell-based.

A short description of data set [5]: Hepatic microsomal intrinsic clearance, rat. To be noted: for predicted hepatic clearance rCLhep: rat, from microsomal CLint. The data set is classed as in vitro ADME. A digest of the protocol: (§2)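 Intrinsic clearance was measured in hepatic microsomes (human for line 4, rat for line 5), and predicted hepatic clearance was calculated from the microsomal CLint. Data come from a single experiment run in triplicate.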

Data set [6] in a line: Hepatic microsomal intrinsic clearance, human. The data set is classed as in vitro ADME. A digest of the protocol: as §2
A short description of data set [7]: Metabolite identification in human cryopreserved hepatocytes. The data set is classed as in vitro ADME. Conditions: secondary alcohol 18 as the single major metabolite.
The mark [8] stands for this setting: rat hepatic microsomes, in words.
[9] abbreviates: human hepatic microsomes, in words.

With `Cc1nc2sc(C(=O)c3ccccc3)c(N)c2c(C)c1C` [Cpd 7], the “human M4 % ACh Max” value in data set [1] (HTS hit, using DMSO stock from the source plates) was determined as 76%. In addition, in data set [1] (unit not given), the “hM4 ACh Max” value is 76.8±4.1. Further, the “rM4 ACh Max” value in data set [2] is reported as 80.5±6.3. The “activity on human M5” value in data set [3] was “inactive”. Further, the “activity on human M1” value in data set [4] is “inactive”. In addition, in data set [5] (setting [8]), the “in vitro intrinsic clearance (CLint)” value is recorded as “very high” and the “predicted hepatic clearance (CLhep)” value was “near hepatic blood flow rates”. Besides, in data set [6] (setting [9]), the “in vitro intrinsic clearance (CLint)” value is given as “very high” and the “predicted hepatic clearance (CLhep)” value is “near hepatic blood flow rates”.
Regarding `Cc1cc(C)c2c(N)c(C(=O)c3ccncc3)sc2n1` [Cpd 12f], the “metabolism route (Met ID)” value in data set [7] was “rapid, and near quantitative, reductive metabolism”.
On to `Cc1cc(C)c2c(N)c(C(=O)CCc3ccncc3)sc2n1` [Cpd 19], for which the “predicted hepatic clearance rCLhep” value in data set [5] is reported as 62 mL/min/kg. The “predicted hepatic clearance hCLhep” value in data set [6] (human, from microsomal CLint) is given as 18 mL/min/kg.
For `COc1ccc(CCC(=O)c2sc3nnc(C)c(C)c3c2N)cc1F` [Cpd 20], the “predicted hepatic clearance rCLhep” value in data set [5] was 62 mL/min/kg.
